The text below walks through data of ChEMBL document CHEMBL1146933, “In silico identification of novel EGFR inhibitors with antiproliferative activity against cancer cells” (Bioorg Med Chem Lett, 2006).

The source made the active and inactive calls. The rule behind the calls is not given here.

In assay [1] the target is T1, Epidermal growth factor receptor (Homo sapiens, UniProt P00533). The assay is described as follows: Inhibition of EGFR kinase activity at 10 uM. The arrangement: scale not given: the % may be the effect or the level left.
T1 sequence (P00533 whole entry): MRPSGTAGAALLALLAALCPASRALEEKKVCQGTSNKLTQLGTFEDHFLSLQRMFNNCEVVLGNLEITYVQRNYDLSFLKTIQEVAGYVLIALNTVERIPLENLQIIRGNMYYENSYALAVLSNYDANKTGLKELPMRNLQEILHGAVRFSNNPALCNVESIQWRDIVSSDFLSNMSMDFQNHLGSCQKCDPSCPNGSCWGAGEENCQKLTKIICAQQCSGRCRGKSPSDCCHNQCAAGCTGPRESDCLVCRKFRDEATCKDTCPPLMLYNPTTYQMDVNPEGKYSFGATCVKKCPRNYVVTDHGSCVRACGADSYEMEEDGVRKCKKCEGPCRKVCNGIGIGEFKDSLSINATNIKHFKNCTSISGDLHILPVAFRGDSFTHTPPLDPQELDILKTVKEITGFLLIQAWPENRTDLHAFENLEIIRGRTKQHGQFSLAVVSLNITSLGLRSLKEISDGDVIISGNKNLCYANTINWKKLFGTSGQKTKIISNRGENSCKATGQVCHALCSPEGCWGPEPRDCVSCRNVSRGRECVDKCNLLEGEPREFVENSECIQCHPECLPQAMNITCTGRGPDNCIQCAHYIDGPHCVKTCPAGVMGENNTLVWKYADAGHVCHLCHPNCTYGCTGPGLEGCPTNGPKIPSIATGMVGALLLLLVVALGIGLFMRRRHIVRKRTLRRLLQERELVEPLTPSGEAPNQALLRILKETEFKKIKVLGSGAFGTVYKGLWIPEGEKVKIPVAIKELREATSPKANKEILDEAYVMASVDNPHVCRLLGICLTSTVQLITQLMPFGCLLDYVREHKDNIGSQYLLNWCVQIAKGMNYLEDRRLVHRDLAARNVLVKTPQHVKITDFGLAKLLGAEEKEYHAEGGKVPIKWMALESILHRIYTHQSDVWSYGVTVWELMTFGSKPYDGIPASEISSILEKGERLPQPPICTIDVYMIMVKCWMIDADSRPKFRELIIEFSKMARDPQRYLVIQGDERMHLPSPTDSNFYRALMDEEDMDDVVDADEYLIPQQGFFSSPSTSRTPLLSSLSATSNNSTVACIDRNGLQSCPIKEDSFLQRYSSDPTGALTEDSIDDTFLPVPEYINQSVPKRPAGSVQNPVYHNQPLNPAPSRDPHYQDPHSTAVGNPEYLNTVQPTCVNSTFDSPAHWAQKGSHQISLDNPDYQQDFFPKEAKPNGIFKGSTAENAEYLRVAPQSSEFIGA
The subject of assay [2] is BT-474. The assay is described as follows: Antiproliferative activity against BT474 cells at 50 uM by MTT assay. The note with it: Homo sapiens. It is filed as functional, cell-based. A general note: Tetrazolium dyes change colour on reduction, which living cells bring about.
The test system of assay [3] is MDA-MB-468. The assay is described as follows: Antiproliferative activity against MDA-MB-468 cells at 50 uM by MTT assay. It is filed as functional, cell-based. The settings on record: Homo sapiens.
Assay [4] concerns the target T1, Epidermal growth factor receptor. The assay is described as follows: Inhibition of EGFR kinase activity at 100 uM in presence of 2.5 uM ATP. More on the design: scale not given: the % may be the effect or the level left. Summed up: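 EGFR purified from A431 cells, pre-incubated 30 min with 100 µM compound before kinase activity measurement. ATP held at 2.5 µM, four times below the Km for this enzyme preparation. Control was 2% DMSO. Mean ± standard deviation from 2–5 experiments in triplicate.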

Assay [5] relates to A-431. The assay is described as follows: Antiproliferative activity against A431 cells at 50 uM by MTT assay after 48 hrs. It is filed as functional, cell-based. The settings on record: Homo sapiens. The method, boiled down: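 A431 cells exposed to 50 µM compound for 2 days; viability read by MTT. Controls grown in 0.5% DMSO. Values are percentage of control, mean ± standard deviation from three experiments run in quadruplicate.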

For assay [6], the system named is MDA-MB-435. The assay is described as follows: Antiproliferative activity against MDA-MB-435 cells at 50 uM by MTT assay. It is filed as functional, cell-based. The settings on record: Homo sapiens.
Assay [7] concerns A-431. The assay is described as follows: Antiproliferative activity against A431 cells by MTT assay. It is filed as functional, cell-based. The settings on record: Homo sapiens. Summed up:
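A431 cells grown with increasing compound concentrations; proliferation measured by MTT 48 h after treatment. Two experiments performed in triplicate.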

Assay [8] deals with T1, Epidermal growth factor receptor. The assay is described as follows: Inhibition of EGFR kinase activity. Summed up:
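EGFR purified from A431 cells, incubated with compound at varying concentrations for 30 min at room temperature. Kinase reaction then started with ATP/MgCl2 and run 30 min at 30 °C. Activity expressed as percent of inhibitor-free control; mean ± standard deviation from 1 to 3 experiments in triplicate.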

`Cc1ccc(-c2cc(NC(=O)c3cccs3)[nH]n2)cc1`: the outcome in assay [1], in assay [2], in assay [3], in assay [5] and in assay [6] was inactive. Also, the Activity in assay [4] was found to be 44.1%.

Broadly, the IC50 is the concentration that inhibits the measured activity by half. Regarding `Oc1[nH]c2ccc(I)cc2c1/N=N/c1cccc2cccnc12`, the IC50 in assay [7] amounted to 1 µM. The result in assay [1] was inactive. For the same compound, the outcome in assay [2], in assay [3], in assay [5] and in assay [6] was Active. Besides, the Activity in assay [4] amounted to 50%.

With `O=NC1=C(NNc2ccccc2)C(=O)c2ccccc21`, the IC50 in assay [7] is 6 µM. Also, in assay [1], the outcome was inactive. The result in assay [2], in assay [3] and in assay [6] was Active. The Activity in assay [4] came to 50.3%.

In the case of `O=C(CSc1nc(O)cc(-c2ccccc2)n1)N1c2ccccc2CCc2ccccc21`, the outcome in assay [1] was inactive. The outcome in assay [2], in assay [3], in assay [5] and in assay [6] was Active. Further, the Activity in assay [4] was determined as 41.1%.

In the case of `C=CCOc1ccc2c(c1)C(=NO)c1cc(OCC=C)ccc1-2`, in assay [1], the outcome was inactive. For the same compound, the result in assay [2], in assay [3], in assay [5] and in assay [6] was Active. Also, the Activity in assay [4] came to 55.3%.

Consider `Nc1[nH]nc2nc(-c3ccco3)c3c(c12)CCCC3`, for which, in assay [1], the outcome was inactive. Besides, the result in assay [2], in assay [3], in assay [5] and in assay [6] was Active. Further, the Activity in assay [4] was determined as 44.5%.

Take `Cc1cccc(-n2ncc3c(NCc4ccc5c(c4)OCO5)ncnc32)c1`: the Activity stood at 40% in assay [1] and 48.4% in assay [4]. For the same compound, the result in assay [2], in assay [3], in assay [5] and in assay [6] was Active. 15 µM corresponded to half-maximal inhibition in assay [8] (IC50).
